Source: ChEMBL document CHEMBL2146385, “Synthesis and antiviral evaluation of bis(POM) prodrugs of (E)-[4'-phosphono-but-2'-en-1'-yl]purine nucleosides” (Eur J Med Chem, 2012)
Calls of active or inactive are those of the source. The calls are words filed in the database; no cut-off is given here.

Columns and labels:
Coxsackievirus B4 = assay: Antiviral activity against Coxsackievirus B4 infected in human HeLa assessed as inhibition of virus-induced cytopathicity after 3 days; assay type: functional, organism-based
Summary of the method: (§1)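 Confluent cell monolayers infected with 100 CCID50 of virus in the presence of test compound at 100, 20,... μM. Cytopathicity was scored once it was complete in untreated infected controls.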

Sindbis virus = assay: Antiviral activity against Sindbis virus infected in african green monkey Vero assessed as inhibition of virus-induced cytopathicity after 3 days; assay type: functional, organism-based; summary of the method: as §1
Punta Toro virus = assay: Antiviral activity against Punta Toro virus infected in african green monkey Vero assessed as inhibition of virus-induced cytopathicity after 3 days; assay type: functional, organism-based; summary of the method: as §1
Human alphaherpesvirus 1 [1] = assay: Antiviral activity against HSV1 KOS infected in HEL assessed as inhibition of virus-induced cytopathicity after 3 days; assay type: functional, organism-based; details: Human alphaherpesvirus 1, KOS, 72 h
Human alphaherpesvirus 1 [2] = assay: Antiviral activity against acyclovir-resistant thymidine kinase deficient HSV1 KOS infected in HEL assessed as inhibition of virus-induced cytopathicity after 3 days; assay type: functional, organism-based; details: Human alphaherpesvirus 1, KOS, 72 h
[3] = tested on: Respiratory syncytial virus; assay: Antiviral activity against Respiratory syncytial virus infected in human HeLa assessed as inhibition of virus-induced cytopathicity after 3 days; assay type: functional, organism-based; summary of the method: as §1
Human respirovirus 3 = assay: Antiviral activity against Parainfluenza-3 virus infected in african green monkey Vero assessed as inhibition of virus-induced cytopathicity after 3 days; assay type: functional, organism-based; summary of the method: as §1
[4] = tested on: Vesicular stomatitis virus; assay: Antiviral activity against Vesicular stomatitis virus infected in human HeLa assessed as inhibition of virus-induced cytopathicity after 3 days; assay type: functional, organism-based
[5] = tested on: Vesicular stomatitis virus; assay: Antiviral activity against Vesicular stomatitis virus infected in MDCK assessed as inhibition of virus-induced cytopathicity after 3 days; assay type: functional, organism-based
Influenza B virus = assay: Antiviral activity against Influenza B virus infected in MDCK assessed as inhibition of virus-induced cytopathicity after 3 days; assay type: functional, organism-based
[6] = Cytotoxicity against HEL after 3 days; assay type: cell-based; details: human, HEL cells
Summary of the method: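 HEL cells were seeded at 5×10^3 cells/well and allowed to grow for 24 h, then given medium with varying compound concentrations. After 3 days at 37 °C, cells were counted with a Coulter counter.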

Vaccinia virus = assay: Antiviral activity against Vaccinia virus infected in HEL assessed as inhibition of virus-induced cytopathicity after 3 days; assay type: functional, organism-based; details: Orthopoxvirus vaccinia, 72 h
Influenza A virus [7] = assay: Antiviral activity against Influenza A virus H3N2 infected in MDCK assessed as inhibition of virus-induced cytopathicity after 3 days; assay type: functional, organism-based
Human alphaherpesvirus 3 [8] = assay: Antiviral activity against VZV OKA expressing thymidine kinase infected in HEL cells assessed as inhibition of virus-induced cytopathogenicity after 3 days; assay type: functional, cell-based; details: Human alphaherpesvirus 3, strain Oka vaccine, 72 h
[9] = Cytotoxicity against HEL assessed as minimum compound concentration causes microscopically detectable alteration of cell morphology after 3 days; assay type: cell-based; details: human, HEL cells
Human alphaherpesvirus 3 [10] = assay: Antiviral activity against thymidine kinase-deficient VZV 07/1 infected in human HEL cells assessed as reduction of virus-induced cytopathogenicity after 3 days; assay type: functional, organism-based; details: Human alphaherpesvirus 3, 07/1, HEL, 72 h
[11] = tested on: Mammalian orthoreovirus 1; assay: Antiviral activity against Reovirus-1 infected in african green monkey Vero assessed as inhibition of virus-induced cytopathicity after 3 days; assay type: functional, organism-based; summary of the method: as §1
Human alphaherpesvirus 2 = assay: Antiviral activity against HSV2 G infected in HEL assessed as inhibition of virus-induced cytopathicity after 3 days; assay type: functional, organism-based; details: Human alphaherpesvirus 2, strain G, 72 h; summary of the method: as §1
Influenza A virus [12] = assay: Antiviral activity against Influenza A virus H1N1 infected in MDCK assessed as inhibition of virus-induced cytopathicity after 3 days; assay type: functional, organism-based

| SMILES | Activity (Coxsackievirus B4) | Activity (Sindbis virus) | Activity (Punta Toro virus) | EC50 (Human alphaherpesvirus 1 [1]) [µM] | EC50 (Human alphaherpesvirus 1 [2]) [µM] | Activity [3] | Activity (Human respirovirus 3) | Activity [4] | Activity [5] | Activity (Influenza B virus) | CC50 at 72 h [6] [µM] | EC50 (Vaccinia virus) [µM] | Activity (Influenza A virus [7]) | EC50 (Human alphaherpesvirus 3 [8]) [µM] | MCC at 72 h [9] [µM] | EC50 (Human alphaherpesvirus 3 [10]) [µM] | Activity [11] | EC50 (Human alphaherpesvirus 2) [µM] | Activity (Influenza A virus [12]) |
| --- | --- | --- | --- | --- | --- | --- | --- | --- | --- | --- | --- | --- | --- | --- | --- | --- | --- | --- | --- |
| CC(C)(C)C(=O)OCOP(=O)(C/C=C/Cn1cnc2c(Cl)ncnc21)OCOC(=O)C(C)(C)C | inactive | inactive | inactive | > 20 | > 20 | inactive | inactive | inactive | inactive | inactive | 10.5 | > 20 | inactive | > 20 | 100 | > 20 | inactive | > 20 | inactive |
| CC(C)(C)C(=O)OCOP(=O)(C/C=C/Cn1cnc2c(NC3CC3)ncnc21)OCOC(=O)C(C)(C)C | inactive | inactive | inactive | > 100 | > 100 | inactive | inactive | inactive | inactive | inactive | 39.6 | > 100 | inactive | 55.7 | > 100 | 47.2 | inactive | > 100 | inactive |
| C=CCNc1ncnc2c1ncn2C/C=C/CP(=O)(OCOC(=O)C(C)(C)C)OCOC(=O)C(C)(C)C | inactive | inactive | inactive | > 100 | > 100 | inactive | inactive | inactive | inactive | inactive | > 100 | > 100 | inactive | > 100 | > 100 | > 100 | inactive | > 100 | inactive |
| CC(C)(C)C(=O)OCOP(=O)(C/C=C/Cn1cnc2c(=O)[nH]cnc21)OCOC(=O)C(C)(C)C | inactive | inactive | inactive | > 100 | > 100 | inactive | inactive | inactive | inactive | inactive | 51.9 | > 100 | inactive | > 100 | > 100 | > 20 | inactive | > 100 | inactive |
| CCCCNc1ncnc2c1ncn2C/C=C/CP(=O)(OCOC(=O)C(C)(C)C)OCOC(=O)C(C)(C)C | inactive | inactive | inactive | > 100 | > 100 | inactive | inactive | inactive | inactive | inactive | 37.2 | > 100 | inactive | 100 | > 100 | > 100 | inactive | > 100 | inactive |
| CC(C)(C)C(=O)OCOP(=O)(C/C=C/Cn1cnc2c(Cl)nc(N)nc21)OCOC(=O)C(C)(C)C | inactive | inactive | inactive | > 20 | > 20 | inactive | inactive | inactive | inactive | inactive | 5.4 | > 20 | inactive | 4.4 | > 100 | 2.2 | inactive | > 20 | inactive |
| CC(C)(C)C(=O)OCOP(=O)(C/C=C/Cn1cnc2c(=O)n3cc[nH]c3nc21)OCOC(=O)C(C)(C)C | inactive | inactive | inactive | > 100 | > 100 | inactive | inactive | inactive | inactive | inactive |  | > 100 | inactive | 17.3 | > 100 | 40.7 | inactive | > 100 | inactive |
| CC(C)c1ccc(Nc2ncnc3c2ncn3C/C=C/CP(=O)(OCOC(=O)C(C)(C)C)OCOC(=O)C(C)(C)C)cc1 | inactive | inactive | inactive | > 100 | > 100 | inactive | inactive | inactive | inactive | inactive | 32.3 | > 100 | inactive | > 20 | 100 | > 20 | inactive | > 100 | inactive |
| O=c1[nH]c(=O)n([C@H]2C[C@H](O)[C@@H](CO)O2)cc1/C=C/Br [BRIVUDINE] |  |  |  | 0.08 |  |  |  |  |  |  |  | 5 |  |  | > 100 |  |  | 50 |  |
| CC(C)c1ccc(Nc2nc(N)nc3c2ncn3C/C=C/CP(=O)(OCOC(=O)C(C)(C)C)OCOC(=O)C(C)(C)C)cc1 | inactive | inactive | inactive | > 100 | > 100 | inactive | inactive | inactive | inactive | inactive | 46 | > 100 | inactive | > 20 | > 100 | > 100 | inactive | > 100 | inactive |
| Nc1ccn(C[C@@H](CO)OCP(=O)(O)O)c(=O)n1 [CIDOFOVIR] |  |  |  | 1.2 |  |  |  |  |  |  |  | 10 |  |  |  |  |  | 1 |  |
| Nc1nc2c(ncn2COCCO)c(=O)[nH]1 [ACYCLOVIR] |  |  |  |  |  |  |  |  |  |  | 134 | > 250 |  |  | > 100 |  |  |  |  |
| CC(C)(C)C(=O)OCOP(=O)(C/C=C/Cn1cnc2c(N)ncnc21)OCOC(=O)C(C)(C)C | inactive | inactive | inactive | > 100 | 20 | inactive | inactive | inactive | inactive | inactive | 11.6 | > 100 | inactive | 12.6 | > 100 | 13.5 | inactive | 45 | inactive |
| CC(C)(C)C(=O)OCOP(=O)(C/C=C/Cn1cnc2c(NC3CCCCC3)nc(N)nc21)OCOC(=O)C(C)(C)C | inactive | inactive | inactive | > 100 | > 100 | inactive | inactive | inactive | inactive | inactive | 9 | > 100 | inactive | 6.34 | 100 | 20 | inactive | > 100 | inactive |
| CC(C)(C)C(=O)OCOP(=O)(C/C=C/Cn1cnc2c(NC3CC3)nc(N)nc21)OCOC(=O)C(C)(C)C | inactive | inactive | inactive | 16.3 | 16.3 | inactive | inactive | inactive | inactive | inactive | 2.3 | 20 | inactive | 0.8 | > 100 | 0.8 | inactive | 7.2 | inactive |
